Source: ChEMBL document CHEMBL1153527, “Discovery of a novel series of quinolone and naphthyridine derivatives as potential topoisomerase I inhibitors by scaffold modification” (J Med Chem, 2009)
pIC50: −log10 of the molar value.

Tests used:
KB = test: Cytotoxicity against human KB cells after 48 hrs by MTT assay; assay type: functional, cell-based
Bel-7402 = test: Cytotoxicity against human Bel7402 cells after 48 hrs by MTT assay; assay type: functional, cell-based; settings: Bel-7402, 48 h
A2780 = test: Cytotoxicity against human A2780 cells after 48 hrs by MTT assay; assay type: functional, cell-based; settings: A2780, 48 h
U-937 = test: Cytotoxicity against human U937 cells expressing p53 mutant after 48 hrs by SRB assay; assay type: functional, cell-based; settings: U-937, 48 h
[1] = Cytotoxicity against estrogen receptor-negative human […] cells expressing p53 mutant after 48 hrs by SRB assay; assay type: functional, cell-based
Summary of the method: (§1)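 Cell lines came from CCRC, Taiwan. Cells were seeded at about 5 × 10^3 per well and left overnight. They were then given serum-free medium containing 0-10 μM compound (0.08-10 μM serial dilutions) for 48 h at 37 °C. Cells were fixed with TCA (10% final), stained with SRB (0.4% final), and the dye was dissolved in 10 mM Tris with A515 read. IC50 was taken from a fitted log concentration-response curve.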

A549 = test: Cytotoxicity against human A549 cells expressing wild type p53 after 48 hrs by SRB assay; assay type: functional, cell-based; settings: A549, 48 h; summary of the method: as §1
THP-1 = test: Cytotoxicity against human THP1 cells expressing p53 mutant after 48 hrs by SRB assay; assay type: functional, cell-based; settings: THP-1, 48 h
HeLa = test: Cytotoxicity against p53-deficient human HeLa cells after 48 hrs by SRB assay; assay type: functional, cell-based; summary of the method: as §1
AGS = test: Cytotoxicity against human AGS cells expressing wild type p53 after 48 hrs by SRB assay; assay type: functional, cell-based; summary of the method: as §1
HepG2 = test: Cytotoxicity against human HepG2 cells expressing wild type p53 after 48 hrs by SRB assay; assay type: functional, cell-based; settings: HepG2, 48 h; summary of the method: as §1
MCF7 = test: Cytotoxicity against estrogen receptor-positive human MCF7 cells expressing wild type p53 after 48 hrs by SRB assay; assay type: functional, cell-based; settings: MCF7, 48 h; summary of the method: as §1
PC-3 = test: Cytotoxicity against p53-deficient human PC3 cells after 48 hrs by SRB assay; assay type: functional, cell-based; settings: PC-3, 48 h; summary of the method: as §1
K562 = test: Cytotoxicity against p53-deficient human K562 cells after 48 hrs by SRB assay; assay type: functional, cell-based; settings: K562, 48 h
[2] = Cytotoxicity against p53-deficient human Hep3B cells after 48 hrs by SRB assay; assay type: functional, cell-based, Hep 3B2; summary of the method: as §1
HT-29 = test: Cytotoxicity against human HT-29 cells expressing p53 mutant after 48 hrs by SRB assay; assay type: functional, cell-based; settings: HT-29, 48 h; summary of the method: as §1

| SMILES | pIC50 (KB) | pIC50 (Bel-7402) | pIC50 (A2780) | pIC50 (U-937) | GI50 [1] [µM] | pIC50 [1] | GI50 (A549) [nM] | pIC50 (A549) | pIC50 (THP-1) | GI50 (HeLa) [µM] | pIC50 (HeLa) | GI50 (AGS) [µM] | pIC50 (AGS) | GI50 (HepG2) [µM] | pIC50 (HepG2) | GI50 (MCF7) [µM] | pIC50 (MCF7) | GI50 (PC-3) [µM] | pIC50 (PC-3) | pIC50 (K562) | other results |
| --- | --- | --- | --- | --- | --- | --- | --- | --- | --- | --- | --- | --- | --- | --- | --- | --- | --- | --- | --- | --- | --- |
| CCn1cc(-c2nc3ccc([N+](=O)[O-])cc3s2)c(=O)c2cc(F)c(N3CCNCC3)cc21 | 6.15 | 5.74 | 6.15 |  |  |  |  |  |  |  |  |  |  |  |  |  |  |  |  |  |  |
| CCn1cc(-c2nc3ccccc3[nH]2)c(=O)c2cc(F)c(N3CCNCC3)cc21 | 4.98 | 4.56 | 6.10 | < 5.00 | > 10 | < 5.00 | 600 | 5.33 | < 5.00 | > 10 | < 5.00 | 9.5 | < 5.00 | > 10 | < 5.00 | > 10 | < 5.00 | > 10 | < 5.00 | < 5.00 | GI50 [2]: > 10 µM; pIC50 [2]: < 5.00; GI50 (HT-29): > 10 µM; pIC50 (HT-29): < 5.00 |
| CCn1cc(-c2nc3ccc([N+](=O)[O-])cc3s2)c(=O)c2cc(F)c(N3CCN(C)CC3)cc21 | 5.24 | 5.11 | 5.37 | < 5.00 | > 10 | < 5.00 | 4700 | 5.00 | < 5.00 | > 10 | < 5.00 | 2.6 | 5.35 | > 10 | < 5.00 | > 10 | < 5.00 | 5.5 | 5.12 | < 5.00 | GI50 [2]: > 10 µM; pIC50 [2]: < 5.00; GI50 (HT-29): > 10 µM; pIC50 (HT-29): < 5.00 |
| CCn1cc(-c2nc3ccc(N)cc3[nH]2)c(=O)c2cc(F)c(N3CCNCC3)nc21 | 4.52 | 4.03 | 4.37 | < 5.00 | > 10 | < 5.00 | 500 | < 5.00 | 5.09 | > 10 | < 5.00 | 6.7 | 5.04 | > 10 | < 5.00 | > 10 | < 5.00 | > 10 | < 5.00 | < 5.00 | GI50 [2]: > 10 µM; pIC50 [2]: < 5.00; GI50 (HT-29): > 10 µM; pIC50 (HT-29): < 5.00 |
| CCn1cc(-c2nc3ccc(N)cc3[nH]2)c(=O)c2cc(F)c(N3CCNCC3)cc21 | 4.45 | 4.04 | 4.29 | < 5.00 | > 10 | < 5.00 | > 10000 | < 5.00 | 5.00 | > 10 | < 5.00 | 7.8 | 5.00 | > 10 | < 5.00 | > 10 | < 5.00 | > 10 | < 5.00 | < 5.00 | GI50 [2]: > 10 µM; pIC50 [2]: < 5.00; GI50 (HT-29): > 10 µM; pIC50 (HT-29): < 5.00 |
| CCn1cc(-c2nc3ccccc3o2)c(=O)c2cc(F)c(N3CCNCC3)nc21 | 4.93 | 4.77 | 4.82 |  |  |  |  |  |  |  |  |  |  |  |  |  |  |  |  |  |  |
| C[C@H]1COc2c(N3CCN(C)CC3)c(F)cc3c(=O)c(-c4nc5ccccc5s4)cn1c23 | 4.22 | 4.04 | 4.58 |  |  |  |  |  |  |  |  |  |  |  |  |  |  |  |  |  |  |
| CCn1cc(-c2nc3ccccc3s2)c(=O)c2cc(F)c(N3CCN(C)CC3)cc21 | 4.72 | 4.62 | 3.94 |  |  |  |  |  |  |  |  |  |  |  |  |  |  |  |  |  |  |
| CCn1cc(-c2nc3ccc(N)cc3[nH]2)c(=O)c2cc(F)c(N3CCN(C)CC3)cc21 | < 4.30 | < 4.30 | < 4.30 | < 5.00 | > 10 | < 5.00 | 1000 | < 5.00 | < 5.00 | > 10 | < 5.00 | 10 | < 5.00 | > 10 | < 5.00 | > 10 | < 5.00 | > 10 | < 5.00 | < 5.00 | GI50 [2]: > 10 µM; pIC50 [2]: < 5.00; GI50 (HT-29): > 10 µM; pIC50 (HT-29): < 5.00 |
| CCn1cc(-c2nc3ccc([N+](=O)[O-])cc3o2)c(=O)c2cc(F)c(N3CCN(C)CC3)cc21 | 4.39 | 4.30 | 4.40 |  |  |  |  |  |  |  |  |  |  |  |  |  |  |  |  |  |  |
| CCn1cc(-c2nc3ccc([N+](=O)[O-])cc3[nH]2)c(=O)c2cc(F)c(N3CCNCC3)cc21 | 5.96 | 5.68 | 5.80 |  |  |  |  |  |  |  |  |  |  |  |  |  |  |  |  |  |  |
| CCn1cc(-c2nc3ccccc3[nH]2)c(=O)c2cc(F)c(N3CCN(C)CC3)cc21 | 4.44 |  |  |  |  |  |  |  |  |  |  |  |  |  |  |  |  |  |  |  |  |
| CCn1cc(-c2nc3ccccc3s2)c(=O)c2cc(F)c(N3CCNCC3)nc21 | 5.62 | 5.62 | 5.57 |  |  |  |  |  |  |  |  |  |  |  |  |  |  |  |  |  |  |
| CCn1cc(-c2nc3ccc([N+](=O)[O-])cc3[nH]2)c(=O)c2cc(F)c(N3CCN(C)CC3)cc21 | 5.60 | 5.36 | 5.33 |  |  |  |  |  |  |  |  |  |  |  |  |  |  |  |  |  |  |
